Measured values reported in ChEMBL document CHEMBL1152982, “Synthetic analogue of rocaglaol displays a potent and selective cytotoxicity in cancer cells: involvement of apoptosis inducing factor and caspase-12” (J Med Chem, 2009).
Active and inactive are the calls of the source. The calls are words filed in the database; no cut-off is given here. Residues, ends and D or L forms follow the SMILES beside them. *: point of attachment. Cbz = O=C(OCc1ccccc1)*; CH2F = FC*

Assays:
HL-60 [1] = test: Inhibition of chymotrypsin-like activity of proteasome in human HL60 cells at 100 nM
Procedure, shortened: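 Lysates of HL60 cells treated with compound; chymotrypsin-like proteasome activity of the lysate measured in vitro.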

[2] = Inhibition of cap-dependent […] of firefly luciferase in mouse Krebs2 cell extract; assay type: functional, cell-free
[3] = target: ATP-dependent translocase ABCB1 (Homo sapiens, UniProt P08183); test: Inhibition of P-glycoprotein expressing human MCF7 cells assessed as change in rhodamine 123 efflux at 0.1 to 1 uM; assay type: cell-based
HL-60 [4] = test: Cytotoxicity against human HL60 cells after 72 hrs by MTS assay; assay type: functional, cell-based; settings: HL-60, 72 h
Procedure, shortened: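 HL60 cells exposed to compound for 72 h; proliferation/viability read by MTS assay. IC50 taken from dose-response curves run in duplicate.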

MCF7 [5] = test: Cytotoxicity against human MCF7 cells after 72 hrs by MTS assay; assay type: functional, cell-based
Procedure, shortened: (§1)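 Human cancer lines treated for 72 h and proliferation/viability read by MTS assay; dose-response curves in duplicate with IC50 taken from the curves; MCF7R is the P-gp (MDR1)-expressing resistant line.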

MCF7 [6] = test: Cytotoxicity against human MCF7 cells expressing P-glycoprotein after 72 hrs by MTS assay; assay type: functional, cell-based; procedure, shortened: as §1
HCT-15 = test: Cytotoxicity against human HCT15 cells after 72 hrs by MTS assay; assay type: functional, cell-based; procedure, shortened: as §1
HCT-116 = test: Cytotoxicity against human HCT116 cells after 72 hrs by MTS assay; assay type: functional, cell-based; settings: HCT-116, 72 h; procedure, shortened: as §1
HepG2 [7] = test: Cytotoxicity against human HepG2 cells after 72 hrs by MTS assay; assay type: functional, cell-based; procedure, shortened: as §1
KB = test: Cytotoxicity against human KB cells after 72 hrs by MTS assay; assay type: functional, cell-based; procedure, shortened: as §1
HL-60 [8] = test: Induction of apoptosis in human HL60 cells assessed as increase in caspase 3/7-mediated at 1 uM after 48 hrs measured by spectroscopy; assay type: functional
Procedure, shortened: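 HL60 cells treated 48 h. Whole-cell extracts tested for cleavage of the caspase-3 substrate DEVD-AMC, with fluorescence release read spectroscopically. Rates taken from the slope of the linear time course and expressed as fold-activation over the DMSO-treated control.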

H9c2 [9] = test: Induction of apoptosis in rat H9c2 cells at 1 uM after 24 hrs by FACS analysis; assay type: cell-based; settings: h9c2, 24 h
Procedure, shortened: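 Rat H9c2 cardiomyoblasts treated 24 h with compound or vehicle. Cells labeled with annexin V and propidium iodide and analyzed by FACS for apoptosis.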

HL-60 [10] = test: Cell cycle arrest in human HL60 cells assessed as accumulation of cells in G2/M phase at 20 nM after 48 hrs by FACS analysis; assay type: functional, cell-based
Procedure, shortened: (§2)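 HL60 cells treated for 48 h; vehicle control 1% DMSO, doxorubicin as positive control. Propidium iodide staining, DNA content by flow cytometry giving cell-cycle distribution (G2/M, G0-G1 peaks); n = 4, each sample in duplicate.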

[11] = Drug localization in mitochondria of human HeLa cells at 50 uM after 2 hrs by Mito-Tracker Red dye; assay type: ADME
Procedure, shortened: (§3)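 Live HeLa cells incubated with 50 μM fluorescent probe for 2 h, then 15 min with 1 μM organelle dye: Mito-Tracker Red (mitochondria), ER-tracker red (endoplasmic reticulum), or BODIPY 558/568 brefeldin A (ER plus Golgi). Localization judged by overlap of probe and dye signals in merged confocal images.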

[12] = Drug localization in endoplasmic reticulum of human HeLa cells at 50 uM after 2 hrs by ER tracker; assay type: ADME, cell-based; procedure, shortened: as §3
HL-60 [13] = test: Cytotoxicity against human HL60 cells; assay type: functional, cell-based
HeLa = test: Binding affinity to eIF4A in human HeLa cell extract by agarose pulldown assay; assay type: cell-free
[14] = Drug localization in golgi apparatus of human HeLa cells after 2 hrs by Brefeldin tracker; assay type: ADME, cell-based; procedure, shortened: as §3
[15] = Drug localization in mitochondria of human HeLa cells after 2 hrs by Mito-Tracker Red dye
HL-60 [16] = test: Cell cycle arrest in human HL60 cells assessed as increase in G0/G1 peak at 200 nM after 48 hrs by FACS analysis; assay type: functional, cell-based; procedure, shortened: as §2
[17] = Drug localization in endoplasmic reticulum of human HeLa cells after 2 hrs by ER tracker; assay type: ADME, cell-based; procedure, shortened: as §3
HepG2 [18] = test: Enhancement of doxorubicin-induced cytotoxicity against human HepG2 cells after 72 hrs by MTS assay; assay type: functional, cell-based
Procedure, shortened: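 HepG2 cells given the test agent alone or together with 150 nM doxorubicin for 72 h; proliferation by MTS assay; duplicate experiments, n = 3.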

HL-60 [19] = test: Inhibition of proteasome activity in human HL60 cells at 20 to 200 nM; assay type: subcellular
Procedure, shortened: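 Lysates of HL60 cells incubated with compound; in vitro chymotrypsin-like and trypsin-like proteasome activities measured with fluorogenic AMC substrates (LLVY-AMC, RLR-AMC).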

HL-60 [20] = test: Induction of apoptosis in human HL60 cells assessed as caspase 3/7-mediated DEVD-AMC substrate cleavage at 1 to 1000 nM after 48 hrs by spectroscopy; assay type: functional, cell-based
Procedure, shortened: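 HL60 cells treated 48 h, doxorubicin as positive control; whole-cell extracts incubated with DEVD-AMC, fluorescence release followed over time; rate from slope of linear phase, expressed as fold-activation over DMSO-treated control.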

HL-60 [21] = test: Cell cycle arrest in human HL60 cells assessed as accumulation of cells in G2/M phase at 200 nM after 48 hrs by FACS analysis; assay type: functional, cell-based; procedure, shortened: as §2
HL-60 [22] = test: Cell cycle arrest in human HL60 cells assessed as increase in G0/G1 peak at 20 nM after 48 hrs by FACS analysis; assay type: functional, cell-based; procedure, shortened: as §2
HL-60 [23] = test: Antiproliferative activity against human HL60 cells at 50 nM in presence of […] inhibitor 3-methyladenine; assay type: functional, cell-based
Procedure, shortened: (§4)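 HL60 cells exposed for 72 h, with or without co-treatment with Z-VAD-FMK (50 μM), necrostatin-1 (50 μM) or 3-methyladenine (2 mM). Antiproliferative effect was compared against vehicle.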

HL-60 [24] = test: Antiproliferative activity against human HL60 cells at 50 nM in presence of […] inhibitor necrostatin 1; assay type: functional, cell-based; procedure, shortened: as §4
H9c2 [25] = test: Induction of apoptosis in rat H9c2 cells at 0.5 to 50 nM after 24 hrs by FACS analysis; assay type: cell-based; settings: h9c2, 24 h, 0.05 µM
Procedure, shortened: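 Rat H9c2 cardiomyoblasts treated 24 h (0.5-50 nM) or 24, 48 and 72 h (20 nM) versus vehicle; annexin V plus propidium iodide labeling and FACS for apoptosis; viability in parallel by MTS; doxorubicin 1 μM as positive control.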

HL-60 [26] = test: Antiproliferative activity against human HL60 cells at 50 nM in presence of caspase inhibitor Z-VAD-FMK; assay type: functional, cell-based; procedure, shortened: as §4
[27] = Homo sapiens, MCF7, 72 h, read-out: IC50
[28] = Homo sapiens, HCT-15, 72 h, read-out: IC50
[29] = Homo sapiens, HepG2, 72 h, read-out: IC50

ATP-dependent translocase ABCB1, sequence (P08183 whole entry): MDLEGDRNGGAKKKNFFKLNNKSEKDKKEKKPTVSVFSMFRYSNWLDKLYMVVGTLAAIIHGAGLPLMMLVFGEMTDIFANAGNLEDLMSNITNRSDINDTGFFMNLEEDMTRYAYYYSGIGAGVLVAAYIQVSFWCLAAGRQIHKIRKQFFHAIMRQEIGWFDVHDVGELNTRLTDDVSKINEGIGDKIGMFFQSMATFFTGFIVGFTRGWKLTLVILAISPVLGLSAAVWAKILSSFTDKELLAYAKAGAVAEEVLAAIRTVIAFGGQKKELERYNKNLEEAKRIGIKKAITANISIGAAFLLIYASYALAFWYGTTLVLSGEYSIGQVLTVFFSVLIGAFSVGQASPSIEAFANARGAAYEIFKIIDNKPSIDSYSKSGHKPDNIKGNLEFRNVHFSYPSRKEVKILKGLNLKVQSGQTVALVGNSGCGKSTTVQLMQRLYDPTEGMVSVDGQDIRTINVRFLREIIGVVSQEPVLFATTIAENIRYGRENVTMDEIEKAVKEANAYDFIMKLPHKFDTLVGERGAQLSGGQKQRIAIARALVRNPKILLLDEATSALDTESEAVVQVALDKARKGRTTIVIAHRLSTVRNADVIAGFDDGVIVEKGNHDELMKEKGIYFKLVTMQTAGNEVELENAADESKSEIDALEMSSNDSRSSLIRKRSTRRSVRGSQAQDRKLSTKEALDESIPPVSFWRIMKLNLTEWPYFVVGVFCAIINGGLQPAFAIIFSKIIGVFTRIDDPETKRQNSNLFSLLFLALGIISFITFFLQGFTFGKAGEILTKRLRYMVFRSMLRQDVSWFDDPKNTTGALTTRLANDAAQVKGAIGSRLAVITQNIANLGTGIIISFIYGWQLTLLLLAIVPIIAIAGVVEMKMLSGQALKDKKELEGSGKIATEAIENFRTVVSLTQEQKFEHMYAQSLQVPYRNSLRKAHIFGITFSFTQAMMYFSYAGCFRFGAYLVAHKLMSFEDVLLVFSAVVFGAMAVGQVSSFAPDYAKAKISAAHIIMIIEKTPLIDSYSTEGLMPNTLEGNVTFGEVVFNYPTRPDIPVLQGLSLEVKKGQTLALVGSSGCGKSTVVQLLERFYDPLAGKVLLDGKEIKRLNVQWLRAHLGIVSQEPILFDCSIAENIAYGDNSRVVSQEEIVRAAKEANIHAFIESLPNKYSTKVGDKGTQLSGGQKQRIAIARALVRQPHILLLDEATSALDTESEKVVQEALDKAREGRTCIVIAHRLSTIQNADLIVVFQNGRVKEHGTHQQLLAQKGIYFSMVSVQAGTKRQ

## CC(C)C[C@H](NC(=O)[C@H](Cc1ccccc1)NC(=O)c1cnccn1)B(O)O
HL-60 [1]
  Activity: Active

## COC(=O)[C@H]1[C@@H](OC=O)[C@@]2(O)c3c(OC)cc(OC)cc3O[C@@]2(c2ccc(OC)cc2)[C@@H]1c1ccccc1
[2]
  IC50: 3000 nM

## COc1cc(OC)c2c(c1)O[C@@]1(c3ccccc3)[C@H](c3ccccc3)C[C@@H](O)[C@@]21O
[3]
  Activity: Not Active
HL-60 [4]
  IC50: 6000 nM
MCF7 [5]; [27]
  IC50: 10000 nM
MCF7 [6]; [27]
  IC50: 10000 nM
HCT-15; [28]
  IC50: 8000 nM
HCT-116
  IC50: 6000 nM
HepG2 [7]; [29]
  IC50: > 10000 nM
KB
  IC50: 2500 nM

## CC[C@]1(O)C[C@@H]2CN(CCc3c([nH]c4ccccc34)[C@@](C(=O)OC)(c3cc4c(cc3OC)N(C)[C@H]3[C@@](O)(C(=O)OC)[C@H](OC(C)=O)[C@]5(CC)C=CCN6CC[C@]43[C@@H]65)C2)C1 [VINBLASTINE]
HL-60 [4]
  IC50: 1 nM
MCF7 [5]; [27]
  IC50: 4.6 nM
MCF7 [6]; mcf7
  IC50: Not Active
HCT-15; [28]
  IC50: 10 nM
HCT-116
  IC50: 1.3 nM
HepG2 [7]; hepg2
  IC50: Not Active
KB
  IC50: 0.8 nM

## COc1cccc2c1C(=O)c1c(O)c3c(c(O)c1C2=O)C[C@@](O)(C(=O)CO)C[C@@H]3O[C@H]1C[C@H](N)[C@H](O)[C@H](C)O1 [DOXORUBICIN]
HL-60 [8]
  fold change (FC): 14
HL-60 [4]
  IC50: 13 nM
MCF7 [5]; [27]
  IC50: 12 nM
H9c2 [9]
  fold change (FC): 3
MCF7 [6]; [27]
  IC50: 58 nM
HL-60 [10]
  Activity: Active
HCT-15; [28]
  IC50: 81 nM
HCT-116
  IC50: 6 nM
HepG2 [7]; [29]
  IC50: 240 nM
KB
  IC50: 1 nM

## COc1ccc2c(c1)O[C@@]1(c3ccc(Br)cc3)[C@H](c3ccccc3)[C@@H](C(=O)NCCOCCOCCNC(=O)Cc3cc(=O)oc4cc(N(C)C)ccc34)[C@@H](O)[C@@]21O
HL-60 [4]
  IC50: 130 nM
[11]
  Activity: Not Active
[12]
  Activity: Active

## COC(=O)C[C@H](NC(=O)[C@H](C)NC(=O)[C@@H](NC(=O)[C@H](C)NC(=O)OCc1ccccc1)[C@@H](C)O)C(=O)CF (Cbz-ATAD(OMe)-CH2F)
HL-60 [13]
  Activity: Active

## COC(=O)[C@H]1[C@@H](O)[C@@]2(O)c3c(OC)cc(O[C@@H]4O[C@@H]([C@H](O)CO)CO[C@H]4OC)cc3O[C@@]2(c2ccc(OC)cc2)[C@@H]1c1ccccc1 [SILVESTROL]
[2]
  IC50: 300 nM

## COc1cc(OC)c2c(c1)O[C@@]1(c3ccc(Br)cc3)[C@H](c3ccccc3)[C@@H](C(=O)NCCOCCOCCOCCOCCOCCOCN)[C@@H](O)[C@@]21O
HeLa
  Activity: inactive

## CC[C@@]1(O)C(=O)OCc2c1cc1n(c2=O)Cc2cc3ccccc3nc2-1 [CAMPTOTHECIN]
HL-60 [4]
  IC50: 6 nM
MCF7 [5]; [27]
  IC50: 10 nM
MCF7 [6]; [27]
  IC50: 3 nM
HCT-15; [28]
  IC50: 3 nM
HCT-116
  IC50: 2 nM
HepG2 [7]; [29]
  IC50: 455 nM
KB
  IC50: 38 nM

## CC(=O)O[C@@]12CO[C@@H]1C[C@H](O)[C@@]1(C)C(=O)[C@H](O)C3=C(C)[C@@H](OC(=O)[C@H](O)[C@@H](NC(=O)OC(C)(C)C)c4ccccc4)C[C@@](O)([C@@H](OC(=O)c4ccccc4)[C@H]21)C3(C)C.O.O.O [DOCETAXEL]
HL-60 [4]
  IC50: 0.5 nM
MCF7 [5]; mcf7
  IC50: Not Active
MCF7 [6]; mcf7
  IC50: Not Active
HCT-15; [28]
  IC50: 13 nM
HCT-116
  IC50: 0.5 nM
HepG2 [7]; hepg2
  IC50: Not Active
KB
  IC50: 0.2 nM

## COc1ccc([C@@H]2C[C@@H](O)[C@@]3(O)c4c(OC)cc(OC)cc4O[C@@]23c2ccccc2)cc1
[3]
  Activity: Not Active
HL-60 [4]
  IC50: > 10000 nM
MCF7 [5]; mcf7
  IC50: Not Active
MCF7 [6]; [27]
  IC50: > 10000 nM
HCT-15; hct-15
  IC50: Not Active
HCT-116
  IC50: > 10000 nM
HepG2 [7]; hepg2
  IC50: Not Active
KB
  IC50: > 10000 nM

## CC(=O)NCCOCCOCCNC(=O)Cc1cc(=O)oc2cc(N(C)C)ccc12
[14]
  Activity: Not Active
[15]
  Activity: Not Active
HL-60 [16]
  Activity: inactive
[17]
  Activity: Not Active

## COc1ccc([C@@]23Oc4cc(OC)cc(OC)c4[C@]2(O)[C@H](O)C[C@H]3c2ccccc2)cc1 (racemic) [ROCAGLAOL]
[3]
  Activity: Not Active
HepG2 [18]
  Activity: Active
HL-60 [4]
  IC50: 3 nM
HL-60 [19]
  Activity: inactive
HL-60 [20]
  Activity: inactive
HL-60 [21]
  Activity: Active
HL-60 [22]
  Activity: Active
MCF7 [5]; [27]
  IC50: 4 nM
MCF7 [6]; [27]
  IC50: 4 nM
HL-60 [10]
  Activity: Active
HL-60 [23]
  Activity: inactive
HCT-15; [28]
  IC50: 6 nM
HCT-116
  IC50: 6 nM
HL-60 [16]
  Activity: Active
HL-60 [24]
  Activity: inactive
HepG2 [7]; [29]
  IC50: 70 nM
H9c2 [25]
  Activity: Not Active
HL-60 [26]
  Activity: inactive
KB
  IC50: 2 nM
